Measurements as given in the EternaBench riboswitch data.

System: MS2 coat protein
Assay: apparent Kd, MS2 coat protein; higher = weaker binding; RNA-MaP array; FMN 200 µM where present
In short: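 The apparent Kd is the median of filtered binding-curve fits, one per cluster, to green signal normalised to red-channel RNA signal and control-cluster median Fmax. The clusters were on Illumina sequencing chips, and stalled E. coli RNA polymerase had transcribed the designs on them. Titration used SNAP-549-labelled MS2 coat protein from 0.7 or 1.5 nM, doubling to 3 µM, without and then with constant ligand, in 100 mM Tris-HCl pH 7.5, 80 mM KCl, 4 mM MgCl2, BSA, DTT, yeast tRNA and Tween-20.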

[1] = designed as: ON switch for flavin mononucleotide, no ligand
[2] = ligand present: flavin mononucleotide, designed as: ON switch for flavin mononucleotide
[3] = designed as: OFF switch for flavin mononucleotide, no ligand
[4] = ligand present: flavin mononucleotide, designed as: OFF switch for flavin mononucleotide

Sequence	apparent Kd [1] [nM]	apparent Kd [2] [nM]	apparent Kd [3] [nM]	apparent Kd [4] [nM]
AAGUUUGUACAAGGAUAUCAAUUGUUUCUAAAUUCAACAUGAGGAUCACCCAUGUAACAAUGGAGUGAGAAGGUGUGUGGGCAA	419	423	–	–
GAGAAGGUAGGAUAUACGAAUAAAUAGGGUAGGAAGAAGACACAUGAGGAUCACCCAUGUAGAAGGACCAAGAU	–	–	18.8	38.3
UUGGACGUCGUAGGAUAUGUAGGAUAUUCCUACAUGAGGAUCACCCAUGUUGACAUGGAGGAAGGACAGAAGGACGAUGUCCAU	667	98	–	–
AAAUAAACUACCAAAAUAUCCUCACAUGAGGAUCACCCAUGUCAGGAUAUUUGUCCUAAAAGGACAGAGAAGGGACGUGGUAGA	–	–	5.63	10.7
AUCAGCUCGUCAGGAUAUACGUCACUGCGUCAGCAGUGUGGUAAGAUCACAUGAGGAUCACCCAUGUAGAAGGGACGAGCUCAU	–	–	13.9	322
UCUACAUAAAUUCAUCAAUACAGAAAGGAUAUGAGAUACAUGAGGAUCACCCAUGUGCAUGUGAAUUAGAAGGUUCAAUUAACU	–	–	14.4	11.1
AUUUUAAUGUCAGGAUAUAUUAGUUUUUACAUAGUAGAAGGGAUAAUUAUACUCAUGUACAUGAGGAUCACCCAUGUUAAAUAU	139	44.5	–	–
GCAUCCAAAGUGAGGAUAUACCUCUGGAUACAGAGGUAGAAGGCACAUGAGGAUCACCCAUGUUACUAGGAUGC	–	–	12.9	17
GCAGCGCUUGACAUGAGGAUCACCCAUGUUAGAUUGUUAAGUCAGGAUAUAGUCUAGAAACUAGACUAGAAGGGAUUUGCUGCU	7.18	6.14	–	–
UAUUAAAACGAGAAGGGAGUACAUGAGGAUCACCCAUGUGCCUCAUAAUACUCAGGAUAUCGUGAUUGGGUCACCAGCUGGGUG	–	–	509	29.3
GACAUGGUCCAGAAGGGCUAUUUAUUUAAUUAUUAUUUAGAACAGCAUAGCAGGAUAUGGUUAACAUGAGGAUCACCCAUGUUC	26.2	20.8	–	–
CAUGACGAAGGAUAUACAUGAGGAUCACCCAUGUGGUCAUGGAAGUACGUGUUCUCGCGUAGAAGGUUGUAAAA	–	–	12.9	13.6
ACCAAGCUAGGAUAUGCUUGGGCUCAAAUAAAUAAACACAAACAUGAGGAUCACCCAUGUAGAAGGAGCUUGCU	–	–	12.4	15.5
UUCAGCUCGUGAGGAUAUACAUGUGCUGGAAACAGCACUAUUAAGUUCACAUGAGGAUCACCCAUGUAGAAGGCACGAGCUGAG	–	–	14.9	19.3
UUAAUAAUACAAGGAUAUCUAUUGUUCUUAAGACAUACAUGAGGAUCACCCAUGUUAAUAUAUGUAGAGAAGGUGUAUUUUCAG	30.5	22.9	–	–
ACAAAACAUGAGGAUCACCCAUGUGAGGAUAUGCGAAACAAACAAACAAACAAACAAAGCAGAAGGCACAACAA	–	–	22.7	37.1
AAGACUAGAGGAUAUACAUGAGGAUCACCCAUGUAACUGUCAGGAGACUGACGGAGAUGUAGAAGGCUAGUCAA	–	–	17	34.1
CAUUGGUAAGGAUAUGAAUCGAUCUCAGAAAUGAGAUCGAUUCAGAAGGUACAUGAGGAUCACCCAUGUUGAUG	–	–	27.8	72.9
CUUUUGUGAGGAUAUUAGUAGUUAAUAAAUAAAAUUACUACUGAGAAGGCACAUGAGGAUCACCCAUGUUCCUC	–	–	31.5	226
AGUGUCAUCGAGAAGGCCUCAACAUGAGGAUCACCCAUGUUGUAAUAUGGGAGGAUAUCGAUGAUACAGCUACGUUUCGUAGCG	19.9	5.82	–	–
UACGCGUAGGAGAAGGGCCCACUAUAGGGUAAGUGCUGUUCUCACAUGAGGAUCACCCAUGUGCGGCAGGAUAUCCACGCGUGC	–	–	11.6	66.7

Sequence	apparent Kd [1] [nM]	apparent Kd [2] [nM]	apparent Kd [3] [nM]	apparent Kd [4] [nM]
UGAUAACAUGUAGGAUAUGCAGCAUUGACCACUGCAGAAGGACAUGAGGAUCACCCAUGUAGCCGUACUAUGGGAUCACGCAAU	–	–	47.7	232
CCACCCUGAGGAUAUCCACCCUCAUACAUGAGGAUCACCCAUGUUCAUCCCUGAGUACCCGGAGAAGGCAGAUUCC	–	–	60.3	50.6
AGCUGUGGCCGAGGAUAUCUAUCCAAUAUAACCGAAAUAUAAUCGGACAUGAGGAUCACCCAUGUAGAGAAGGCGGUCUCAGCA	–	–	19.8	25.5
GCCACAGCAGGAUAUUCAAUAAUUCACAUGAGGAUCACCCAUGUCGAGCGAAAGCUCGAGGGAGAAGGGCUGUGGC	–	–	39.5	13.7
GCAGGAUAAGUCAGGAUAUACCUAUGGAUACAUAGGUAGAAGGGACAUGAGGAUCACCCAUGUGCCUCGCCUGC	–	–	14.5	37.4
GGACGUCUCAUUAACAUGAGGAUCACCCAUGUCAAAAGACAUGAGGAUAUGGUUCCUAAUUGGAACCAGAAGGCAUGGACGUCC	853	67.8	–	–
GUACAUACAAAGUUACAUGAGGAUCACCCAUGUUUAUUGGGAAGAAGGGUAACAUUAUUAAAUAUAUAGGAUAUUUCACAAUUG	546	283	–	–
AAAACGUGAGGAUAUGCACCAACCAAGGUUUUUCGGGUACGACAUGAGGAUCACCCAUGUAGAAGGCACGCAAA	–	–	26.4	32
AAGUAUAGAGGAUAUAGUAAGUACUACAUGAGGAUCACCCAUGUUCUUCAUUACGUAUUUCUAGAAGGCUGAUAAA	–	–	376	581
GCAAAGCCUGACAUGAGGAUCACCCAUGUUAGAUUGUUAUGUCAGGAUAUUGUCUAGCAACUAGACAAGAAGGGAUGCUCUGCG	744	215	–	–
CCUAGACAUGAGGAUCACCCAUGUGAGGAUAUGAUGCGAUCGUCGAAAGACGAUAGCAUCAGAAGGCACAUAUG	–	–	34.4	109
UUGGAGUACGUAGGAUAUGUAGGAUUUUCCUACAUGAGGAUCACCCAUGUUAGCAUGGAAGAAGGACAGAAGGACGUGCUCCAU	1040	78.1	–	–
GCCAUCGCAUGAGGAUAUGCUCCCGUUUCGGGAGCAGAAGGCAUGUCAUAUGACAUGAGGAUCACCCAUGUAGCUAAGAUGGCA	576	17.5	–	–
AAUUAUAUGUAGAAGGUACUAACAUAAGUGUUGUAAGGAUAUACCAAUUUAUUAGUUUUAAAGUUACAUGAGGAUCACCCAUGU	12.4	7.98	–	–
GUGUACAGAGGAUAUACUUGAAUCUAGCGAAGCUAGGUUCGACAUGAGGAUCACCCAUGUAGAAGGCUGUACAC	–	–	12.7	17.4
UGUGCGUUGAUCUUCGAUCGGAGUACAUGAGGAUCACCCAUGUAGGAUAUUCAAAGACGCAGAUAGAAGAAGGACAUAGGUUUC	–	–	10.1	11.1
UGGUGAAGUGUAGGAUAUGGAGAUGGGUUUUGGCCAGAAGGACAUGAGGAUCACCCAUGUGGUAGAGGGUUGGUGGUAGCUCCU	–	–	36.2	31.7
GUCACGAAUGUAGGAUAUCGAGUGGAAUACACUCGAGAAGGACAUGAGGAUCACCCAUGUCAAAUGAAAGAUAAUAAACGUGAC	–	–	14.6	18.8
GCCCAGCUAGGAUAUCGCACUGCAGACAUGAGGAUCACCCAUGUGAUGAGGUCUGAAUCCCGAGAAGGAGCAUGGA	–	–	17.8	41.7
AUCUCAGGACGAGGAUAUCAAUACAUGAGGAUCACCCAUGUAUUACUACUGUGAUCCUUCAAGGCUGAGAAGGCGUCCCAAAUG	–	–	20.7	37.8
CCGGAAGUAGAGGAUAUCGUAUCGGAUACGAUACGAGAAGGCUAUACAUGAGGAUCACCCAUGUGUCCUACCGG	–	–	24.6	33.3
